Active and inactive are the calls of the source.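 The calls were made as follows, unless noted: active = fluorescence slope after compound addition differing from the mean of all tested samples at 99.7% confidence, mostly higher but some lower; inactive = the rest.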

A word on the inhibition: it is the drop in the measured response relative to a control, in per cent.

Experiment [1] can be described thus: inhibitors of TNFa-induced NFkB p65 translocation, primary screen, imaging, HUVEC, MLSMR starter and 10KST1 sets (AID 438;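 active = inhibition above 20% together with a positive visual image hit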;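 also: compound added about 3h40 before a 20 min TNFalpha stimulation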;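 as to inhibition: signal is the nuclear over cytoplasmic p65 intensity ratio per well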). As to conditions: HUVEC TNFa-induced p65 nuclear translocation; cell count: measured here: nuclei count (cytotoxicity indicator), at 2.08 µM; inhibition: at 2 µM, stronger effect = higher value, 0% TNFa-plus-vehicle, 100% no-TNFa wells.
Experiment [2] is described as follows: endothelial E-selectin expression blockers – imaging, HUVEC, immunofluorescence, MLSMR starter and 10KST1 sets, primary screen (AID 487;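 active = visually confirmed hit in the image check and inhibition above 20%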;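 as to inhibition: signal is fraction of cell area covered by stained E-selectin grains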;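 as to nuclei count: 100% = median nuclei count of all wells on the same plate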). The following applies: HUVEC TNFalpha-induced E-selectin immunofluorescence imaging, at 2 µM; inhibition: stronger effect = higher value; nuclei count: measured here: cell number, toxicity.
Experiment [3] can be described thus: Primary imaging screen for DUSP6 inhibitors that restore phospho-Erk in transfected HeLa cells, chemical complementation (AID 609;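 active = compounds giving at least 50% inhibition in the cell-based MKP-3 phosphatase rescue imaging test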;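 as to inhibition: phospho-Erk level distribution per well compared with pooled transfected vehicle control wells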). The following applies: HeLa MKP-3 transfected, phospho-Erk imaging KS statistic, at 10 µM, cells stimulated with TPA for 15 min.
The target of experiment [4] is Dual specificity protein phosphatase 6 (Homo sapiens) (UniProt Q16828). The experiment is described as above. The following applies: HeLa MKP-3 transfected, phospho-Erk imaging KS statistic; at 10 µM; stronger effect = higher value; cells stimulated with TPA for 15 min.
The target of experiment [5] is Voltage-gated potassium channel subunit beta-2 (Rattus norvegicus) (UniProt P62483). As to the kind of experiment: inhibitors of rat Kvbeta2 reductase activity – biochemical, NADPH fluorescence, primary screen (AID 622;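 active = fluorescence slope higher than the sample average by over 3 SD, cut at about -0.22 in these data, passing the limit was not always enough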;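 also: slope of raw intensity against log time taken from 70 to 1610 s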). The following applies: recombinant KvBeta, 4-cyanobenzaldehyde reduction, at 10 µM, stronger effect = higher value.
Experiment [6] has the same target. As to the kind of experiment: enhancers of rat Kvbeta2 NADPH turnover – biochemical, NADPH fluorescence, primary screen (AID 623;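 active = NADPH fluorescence slope more negative than the mean of all samples by about 3 SD, 99.7% confidence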;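 also: fluorescence intensity change per second fitted from 20 to 320 s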). As to conditions: Recombinant KvBeta, NADPH fluorescence decrease slope, 10 min; at 10 µM; stronger effect = lower value.
Experiment [7] addresses Muscarinic acetylcholine receptor M4 (Homo sapiens) (UniProt P08173). Kind of experiment: M4-linked GIRK flux change, two-sided – cell-based, HEK293 M4/GIRK, thallium flux, BTC-AM, M4 allosteric agonist project, primary screen (AID 625).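 Also: thallium influx through GIRK channels coupled to M4 in HEK293 cells with BTC-AM dye.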 The following applies: at 10 µM, actives lie on both sides. The gist of the method:
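Material: HEK293 cells with M4 receptor and GIRK channels; Times: cells overnight at 37 °C, BTC-AM loading 1 h, reads 2 min total; Technique: kinetic BTC-AM fluorescence sampled at 1 Hz, 10 s pre-addition baseline; Read-out basis: slope over 15–24 s of trace normalized to starting intensity; Controls: carbachol positive, DMSO negative.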

The nature of experiment [8]: inhibitors of larval lipid processing in zebrafish, primary screen, whole organism, PED6 fluorescence, gall bladder and intestine (AID 686;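 active = a full or partial loss of lipid-probe fluorescence in the fish gall bladder, intestine or both, judged by eye; inactive = no fluorescence loss, or compound toxic to the fish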;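 also: larvae 5 to 7 days old with five fish per well; signal comes from phospholipase A2 cleavage of quenched PED6 carried via bile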). As to conditions: Zebrafish larvae PED6 lipid processing, fluorescence scoring; screened at 20 µM (by protocol). The gist of the method:
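Incubation: overnight exposure of larvae to compound plus PED6 / Test system: live zebrafish larvae aged 5-7 days, whole organism / Amount: 5 larvae per well / Read-out basis: visual per-well fluorescence inhibition score / Signal: visual fluorescence microscopy scoring of gall bladder, gut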

The nature of experiment [9]: loss of swimming-algae plug formation – whole organism, Chlamydomonas reinhardtii, WT vs cilia-less mutant, absorbance, 96-well, primary screen (AID 463189;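 active = inhibition at or above 50% relative to wild type and mutant plate controls; inactive = inhibition below 50%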;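 also: 0% = wild type cc124 cells in DMSO and 100% = ciliumless bld1 mutant cells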). As to conditions: Chlamydomonas reinhardtii gravitaxis, OD600 absorbance, 2 days; at 10 µM; stronger effect = higher value.
Setting [10] is: measured here: cell density z-score.
[11] abbreviates: measured here: nuclear c-Myc green intensity z-score.
[12] abbreviates: measured here: nuclear pErk red intensity z-score, stronger effect = higher value.

Dual specificity protein phosphatase 6 (Homo sapiens), sequence (Q16828 whole entry, looked up): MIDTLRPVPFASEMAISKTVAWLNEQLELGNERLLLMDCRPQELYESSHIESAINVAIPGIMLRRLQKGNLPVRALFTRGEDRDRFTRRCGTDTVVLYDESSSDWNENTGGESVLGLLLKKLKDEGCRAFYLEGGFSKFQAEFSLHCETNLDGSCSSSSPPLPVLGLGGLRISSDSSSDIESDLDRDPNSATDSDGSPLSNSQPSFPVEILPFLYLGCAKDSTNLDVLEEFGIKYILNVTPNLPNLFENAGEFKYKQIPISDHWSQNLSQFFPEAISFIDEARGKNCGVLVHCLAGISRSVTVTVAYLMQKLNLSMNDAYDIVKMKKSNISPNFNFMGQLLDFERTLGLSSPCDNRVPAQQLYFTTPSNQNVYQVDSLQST
Voltage-gated potassium channel subunit beta-2 (Rattus norvegicus), sequence (P62483 whole entry, looked up): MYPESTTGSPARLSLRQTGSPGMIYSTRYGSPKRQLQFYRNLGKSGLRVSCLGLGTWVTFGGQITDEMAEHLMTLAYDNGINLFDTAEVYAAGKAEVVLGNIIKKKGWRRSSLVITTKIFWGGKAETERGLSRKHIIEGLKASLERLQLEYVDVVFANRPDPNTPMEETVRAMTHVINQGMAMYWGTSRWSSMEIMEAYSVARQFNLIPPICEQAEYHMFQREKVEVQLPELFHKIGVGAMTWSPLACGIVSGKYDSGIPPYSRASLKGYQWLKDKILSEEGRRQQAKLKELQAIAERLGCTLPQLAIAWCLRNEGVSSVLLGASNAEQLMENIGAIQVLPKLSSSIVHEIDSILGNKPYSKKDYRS
Muscarinic acetylcholine receptor M4 (Homo sapiens), sequence (P08173 whole entry, looked up): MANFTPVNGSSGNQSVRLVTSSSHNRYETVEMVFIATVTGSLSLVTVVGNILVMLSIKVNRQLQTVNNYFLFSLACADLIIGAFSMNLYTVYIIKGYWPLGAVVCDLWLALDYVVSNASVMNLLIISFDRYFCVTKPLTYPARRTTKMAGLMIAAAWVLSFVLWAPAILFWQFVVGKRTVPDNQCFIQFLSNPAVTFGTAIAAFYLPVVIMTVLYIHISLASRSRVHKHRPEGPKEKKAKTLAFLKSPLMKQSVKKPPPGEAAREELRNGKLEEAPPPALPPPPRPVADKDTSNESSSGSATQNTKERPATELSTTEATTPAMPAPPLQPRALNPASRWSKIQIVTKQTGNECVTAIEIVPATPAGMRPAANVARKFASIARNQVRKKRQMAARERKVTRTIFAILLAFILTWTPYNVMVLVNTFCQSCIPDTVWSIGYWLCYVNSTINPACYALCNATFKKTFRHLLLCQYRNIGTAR

Consider `CC1(C)CC(=O)C(C=Nc2ccc(Cl)cn2)=C(O)C1`, for which the cell count in experiment [1] came out at 493. For the same molecule, the inhibition in [1] was -2.2% (inactive); in [2], -68.2% (inactive); in experiment [4], 15.9% (inactive); in experiment [9], 35.7% (inactive). In experiment [2], this molecule came in with a nuclei count of 114%. Further, the z-score in experiment [3] (setting [10]) is 0.174; in experiment [3] (setting [11]) it was -1.57; in [3] (setting [12]), 0.727. Also, the fluorescence slope in experiment [5] was -0.464 (inactive); in experiment [7], 0.0108 (inactive). Moreover, the NADPH fluorescence slope in experiment [6] is -2.5e-06 (inactive). In addition, in experiment [8], the result was inactive.
On to `Cc1c(Cl)cccc1N1C(=O)C2ON(c3ccccc3)C(c3cccnc3)C2C1=O` (centres undefined), for which the cell count in experiment [1] came to 542. Further, the inhibition was -6.8% (inactive) in experiment [1], 9.6% (inactive) in [2], 6.04% (inactive) in experiment [4] and 20% (inactive) in experiment [9]. Moreover, the nuclei count in experiment [2] stood at 83.2%. For the same molecule, the z-score in experiment [3] (setting [10]) was 0.393; in experiment [3] (setting [11]), 0.964; in [3] (setting [12]), -1.74. Moreover, the values for the fluorescence slope in experiment [5] and in [7] were -0.497 (inactive) and 0.00557 (inactive), respectively. In experiment [6], the NADPH fluorescence slope was -1.3e-05 (inactive). The result in experiment [8] was inactive.
`Cc1cccn2c(=O)c3cc(C(=O)NCc4cccnc4)c(=N)n(C)c3nc12`: the cell count in experiment [1] was 734. Moreover, the inhibition in [1] is 7.8% (inactive); in experiment [2], -3.9% (inactive); in [4], 7.83% (inactive); in experiment [9], 2.07% (inactive). Also, in [2], the nuclei count is 154%. In addition, the z-score in experiment [3] (setting [10]) was -0.252; in [3] (setting [11]), 0.503; in experiment [3] (setting [12]), 1.16. The fluorescence slope in experiment [5] is -0.403 (inactive); in experiment [7] it was 0.00535 (inactive). For the same molecule, the NADPH fluorescence slope in experiment [6] was -4.4e-05 (inactive). Besides, the outcome in experiment [8] was inactive.
Regarding `CC(C(=O)NC(=O)NCc1ccccc1)N1C(=O)c2ccccc2C1=O` (centres undefined), the cell count in experiment [1] was 655. In addition, the inhibition in [1] was 6.1% (inactive); in experiment [2], -28.7% (inactive); in experiment [4] it was -11.4% (inactive); in experiment [9], -4.8% (inactive). This molecule also had a nuclei count in experiment [2] of 94.9%. The figures for the z-score in experiment [3] (setting [10]), in [3] (setting [11]) and in experiment [3] (setting [12]) were 0.127, 0.0595 and -0.687, respectively. In addition, the results for the fluorescence slope in [5] and in [7] were -0.461 (inactive) and 0.00457 (inactive), respectively. The NADPH fluorescence slope in [6] was -4.3e-05 (inactive). In addition, in experiment [8], the result was inactive.
With `Nc1nc2n(n1)C(c1ccc(F)cc1)CC(c1ccc(F)cc1)N2` (centres undefined), the cell count in experiment [1] worked out at 346. Also, the inhibition was -13.8% (inactive) in experiment [1], -43.3% (inactive) in [2], 5.65% (inactive) in [4] and 19.7% (inactive) in experiment [9]. Moreover, the nuclei count in [2] is 97%. Moreover, the z-score in [3] (setting [10]) was -0.282; in [3] (setting [11]), 0.742; in experiment [3] (setting [12]), -0.273. For the same molecule, the fluorescence slope in experiment [5] is -0.457 (inactive); in experiment [7] it was 0.00499 (inactive). Moreover, the NADPH fluorescence slope in experiment [6] is -5.2e-05 (inactive). In addition, in [8], the molecule was called inactive.
As to `CCOc1ccc(S(=O)(=O)N(C)CCO)cc1-c1nc2c(C(C)(C)C)nn(C)c2c(=O)[nH]1`, the cell count in [1] came to 637. The inhibition in experiment [1] was 4.6% (inactive); in experiment [2], -94.9% (inactive); in [4], 1.12% (inactive); in experiment [9], 8.59% (inactive). This molecule also had a nuclei count in experiment [2] of 165%. Besides, the values for the z-score in experiment [3] (setting [10]), in experiment [3] (setting [11]) and in experiment [3] (setting [12]) were 0.365, 1.27 and -0.248, respectively. The fluorescence slope in [5] is -0.484 (inactive); in [7], 0.00687 (inactive). In addition, in experiment [6], the NADPH fluorescence slope is -3.4e-05 (inactive). The molecule was classed as inactive in experiment [8].
With `COc1ccc(C(=O)Nc2ccccc2N2CCOCC2)cc1Br`, the cell count in experiment [1] was determined as 522. In addition, the inhibition was -7.6% (inactive) in experiment [1], -11.8% (inactive) in experiment [2], 37.7% (inactive) in experiment [4] and 10.5% (inactive) in experiment [9]. For the same molecule, in [2], the nuclei count was determined as 153%. For the same molecule, the z-score was 2.22 in [3] (setting [10]), -2.31 in experiment [3] (setting [11]) and -0.121 in experiment [3] (setting [12]). Also, the fluorescence slope is -0.351 (inactive) in experiment [5] and 0.00733 (inactive) in experiment [7]. For the same molecule, the NADPH fluorescence slope in [6] was -9.8e-06 (inactive). Further, the molecule was classed as inactive in experiment [8].
As to `c1ccc2c(c1)CCOC2CNCCCN1CCCCC1` (centres undefined), the cell count in experiment [1] stood at 701. In addition, the inhibition in experiment [1] is -5.5% (inactive); in experiment [2], -141% (inactive); in experiment [4], 1.98% (inactive); in experiment [9], -4.57% (inactive). In addition, the nuclei count in experiment [2] stood at 172%. Besides, the z-score in [3] (setting [10]) is -0.992; in [3] (setting [11]), 1.14; in [3] (setting [12]), -0.201. The fluorescence slope was -0.473 (inactive) in experiment [5] and 0.00496 (inactive) in [7]. In experiment [6], the NADPH fluorescence slope was -6.5e-05 (inactive). In addition, the outcome in experiment [8] was inactive.
In the case of `O=C(c1cc(N2CCCCC2)nc2ccccc12)N1CCOCC1`, the cell count in [1] came out at 627. In addition, the inhibition is 3.5% (inactive) in experiment [1], -37.7% (inactive) in experiment [2], -15% (inactive) in experiment [4] and 1.82% (inactive) in experiment [9]. For the same molecule, in experiment [2], the nuclei count was 159%. Further, the z-score was -1.1 in experiment [3] (setting [10]), 2.14 in experiment [3] (setting [11]) and 1.42 in experiment [3] (setting [12]). The results for the fluorescence slope in experiment [5] and in experiment [7] were -0.422 (inactive) and 0.0052 (inactive), respectively. Moreover, the NADPH fluorescence slope in [6] was -1.2e-05 (inactive). Moreover, in [8], the result was inactive.
As to `Cc1nnc2n(-c3ccccc3)c(=O)c3c4c(sc3n12)COC(C)(C)C4`, the cell count in experiment [1] amounted to 526. For the same molecule, the inhibition is -14.8% (inactive) in experiment [1], -32.4% (inactive) in [2], 24% (inactive) in [4] and 38.4% (inactive) in experiment [9]. In addition, the nuclei count in [2] stood at 98.4%. Besides, the z-score was 0.218 in experiment [3] (setting [10]), -0.0554 in [3] (setting [11]) and -0.749 in experiment [3] (setting [12]). For the same molecule, the fluorescence slope in experiment [5] was -0.48 (inactive); in experiment [7], 0.00589 (inactive). Also, the NADPH fluorescence slope in experiment [6] was 2.3e-05 (inactive). The outcome in experiment [8] was inactive.
In the case of `Cc1csc(SCCn2c(Br)nc3c2c(=O)[nH]c(=O)n3C)n1`, in experiment [1], the cell count was determined as 541. In addition, the inhibition in experiment [1] is -22.3% (inactive); in [2], -35.3% (inactive); in [4] it was -12.6% (inactive); in experiment [9] it was 31.8% (inactive). In [2], the nuclei count was found to be 180%. Besides, the figures for the z-score in experiment [3] (setting [10]), in [3] (setting [11]) and in [3] (setting [12]) were 0.452, 0.745 and 0.738, respectively. In addition, the fluorescence slope in experiment [5] is -0.409 (inactive); in experiment [7], 0.00514 (inactive). In [6], the NADPH fluorescence slope is -4.5e-05 (inactive). Moreover, the result in experiment [8] was inactive.
Turning to `COc1cccc(NC(=O)C2CC(=O)n3cnnc3S2)c1` (centres undefined), the cell count in [1] worked out at 518. The inhibition was -3.8% (inactive) in experiment [1], 12.1% (inactive) in experiment [2], 35.7% (inactive) in experiment [4] and 40.5% (inactive) in experiment [9]. The nuclei count in [2] came out at 177%. In addition, the z-score is 0.777 in experiment [3] (setting [10]), -1.1 in experiment [3] (setting [11]) and -0.46 in [3] (setting [12]). Besides, the figures for the fluorescence slope in [5] and in experiment [7] were -0.339 (inactive) and 0.00822 (inactive), respectively. Further, the NADPH fluorescence slope in [6] was -2.8e-05 (inactive). The outcome in experiment [8] was inactive.
As for `CCOC(=O)C1=C(C)N=C2SC(C)C(=O)N2C1c1ccc(C(=O)OC)cc1` (centres undefined), the cell count in experiment [1] came to 701. In addition, the inhibition was 2.4% (inactive) in [1], -69.3% (inactive) in experiment [2], 15% (inactive) in experiment [4] and -2.25% (inactive) in [9]. Besides, in experiment [2], the nuclei count turned out to be 146%. Moreover, the z-score in experiment [3] (setting [10]) is -0.735; in experiment [3] (setting [11]), 0.0686; in [3] (setting [12]), 1.13. The results for the fluorescence slope in experiment [5] and in experiment [7] were -0.428 (inactive) and 0.00536 (inactive), respectively. In experiment [6], the NADPH fluorescence slope is -2.7e-05 (inactive). Moreover, the result in [8] was inactive.

These data come from PubChem BioAssay.
